In ChEMBL document CHEMBL4000184, “Synthesis of Novel c(AmpRGD)-Sunitinib Dual Conjugates as Molecular Tools Targeting the αvβ3 Integrin/VEGFR2 Couple and Impairing Tumor-Associated Angiogenesis” (J Med Chem, 2017):
Activity calls are given as the source filed them. No cut-off for these calls is given here.

How the values were obtained:
[1] = Inhibition of VEGF-A-induced cell proliferation in human EPC at 1 uM measured after 24 hrs by trypan blue exclusion assay relative to control; type: functional
Procedure, shortened: (§1)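 Human cord-blood EPCs seeded at 6,000 cells/well on gelatin, adhered 4 h in complete medium. Then placed in serum-free medium with VEGF-A 20 ng/mL and compound at 1 μM, re-added every 24 h. Cell number and viability measured by trypan blue exclusion at 24, 48 and 72 h. Triplicate, repeated at least three times.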

[2] = Stability in rat plasma assessed as compound remaining at 1 uM measured up to 8 hrs by HPLC-UV-Vis analysis; type: ADME, cell-free; details: read-out: Stability
Procedure, shortened: (§2)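 Rat or human plasma diluted to 80% v/v with 100 mM PBS pH 7.4; compound at 1 μM final, 37 °C, protected from light. Aliquots sampled over time up to 8 h, quenched with two volumes MeCN, centrifuged, and analyzed by HPLC-UV-Vis for % compound remaining.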

[3] = Stability in human plasma assessed as compound remaining at 1 uM measured up to 8 hrs by HPLC-UV-Vis analysis; type: ADME, cell-free; details: read-out: Stability; procedure, shortened: as §2
[4] = n-Octanol-buffer distribution coefficient, log D of the compound at pH 7.4 incubated for 4 hrs by HPLC-UV-vis based shake flask method; type: physicochemical
Procedure, shortened: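 Shake-flask partition between n-octanol and 50 mM MOPS pH 7.4 (ionic strength 0.15 M, KCl) at 25 ± 3 °C. Phases pre-saturated and equilibrated 4 h in the dark; each phase analyzed by HPLC-UV-Vis. Mean of at least three runs with different volume ratios.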

Integrin alpha-V/beta-3 [5] = biological target: T1, Integrin alpha-V/beta-3 (Homo sapiens, UniProt P05106+P06756); experiment: Drug internalization in human EPC assessed as alphavbeta3-mediated drug uptake by measuring intracellular content per mg protein at 1 uM measured after 1 hr by HPLC-ESI-MS/MS analysis; type: ADME, cell-based
Procedure, shortened: (§3)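 Confluent EPCs in serum- and growth-factor-free medium received compound at 1 μM final for 1 h at 37 °C. Cells washed with PBS, then extracted immediately or 8 h later with ethanol at 4 °C. Extract measured by HPLC-ESI-MS/MS; protein by Bradford. Reported as nmol/mg protein; uptake rate as pmol/min/mg protein over the first hour. Triplicate.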

Integrin alpha-V/beta-3 [6] = biological target: T1, Integrin alpha-V/beta-3; experiment: Drug internalization in human EPC assessed as alphavbeta3-mediated drug uptake per mg protein at 1 uM measured after 1 hr by HPLC-ESI-MS/MS analysis; type: ADME; procedure, shortened: as §3
Integrin alpha-V/beta-3 [7] = biological target: T1, Integrin alpha-V/beta-3; experiment: Drug internalization in human EPC assessed as alphavbeta3-mediated drug uptake at 1 uM measured after 1 hr by HPLC-ESI-MS/MS analysis; type: ADME; procedure, shortened: as §3
Integrin alpha-V/beta-3 [8] = biological target: T1, Integrin alpha-V/beta-3; experiment: Drug uptake in human EPC assessed as alphavbeta3-mediated drug uptake by measuring intracellular content per mg protein at 1 uM measured after 8 hr by HPLC-ESI-MS/MS analysis; type: ADME, cell-based; procedure, shortened: as §3
[9] = Drug uptake in human EPC at 1 uM measured after 1 hr in presence of alphaVbeta3 integrin ligand c(AmpRGD) amine by HPLC-ESI-MS/MS analysis; type: ADME, cell-based
Procedure, shortened: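 EPCs detached with Accutase, resuspended in serum-free medium, and given compound at 1 μM with or without c(AmpRGD) amine at 100 μM. Incubated at 37 °C, 10% CO2, then washed by centrifugation. Pellets extracted with ethanol at 4 °C for 10 min; content measured by HPLC-ESI-MS/MS.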

Integrin alpha-V/beta-3 [10] = biological target: T1, Integrin alpha-V/beta-3; experiment: Displacement of biotinylated vitronectin from recombinant human integrin alphaVbeta3 dark incubated for 3 hrs by solid-phase receptor binding assay; type: protein-complex assay
Procedure, shortened: (§4)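 Recombinant human αvβ3 or α5β1 coated at 0.5 μg/mL overnight at 4 °C in Tris-HCl pH 7.4 buffer with Mn2+, Ca2+, Mg2+, then blocked with 1% BSA. Streptavidin-peroxidase read-out at 415 nm. Triplicate wells, nonlinear regression, run in duplicate.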

Integrin alpha-5/beta-1 [11] = biological target: T2, Integrin alpha-5/beta-1 (Homo sapiens, UniProt P05556+P08648); experiment: Displacement of biotinylated fibronectin from recombinant human integrin alpha5beta1 dark incubated for 3 hrs by solid-phase receptor binding assay; type: protein-complex assay; procedure, shortened: as §4
Integrin alpha-V/beta-3 [12] = biological target: T1, Integrin alpha-V/beta-3; experiment: Inhibition of vitronectin binding to alphaVbeta3 in human EPC in presence of MnCl2 measured after 30 mins by crystal violet staining based cell adhesion assay
Procedure, shortened: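 Plates coated overnight with vitronectin at 4 °C and blocked with PBS/1% BSA. EPCs in serum-free medium preincubated with compound (1–10000 nM) for 30 min at 37 °C with 2.0 mmol/L MnCl2. Plated at 5-6×10^4 cells/well for 1 h at 37 °C. Adherent cells stained with crystal violet, read at 540 nm; % inhibition vs untreated. Triplicate, repeated at least three times.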

EPC [13] = experiment: Inhibition of VEGF-A-induced cell proliferation in human EPC at 1 uM measured after 48 hrs by trypan blue exclusion assay; type: functional, cell-based; procedure, shortened: as §1
EPC [14] = experiment: Inhibition of VEGF-A-induced cell proliferation in human EPC at 1 uM measured after 72 hrs by trypan blue exclusion assay; type: functional, cell-based; procedure, shortened: as §1
[15] = Cytotoxicity against human EPC assessed as cell viability at 1 uM measured after 24 to 72 hrs by trypan blue exclusion assay; type: cell-based; procedure, shortened: as §1
[16] = biological target: T3, Vascular endothelial growth factor receptor 2 (Homo sapiens, UniProt P35968); details: at 1 µM
[17] = Antiangiogenic activity in human EPC assessed as inhibition of VEGF-A induced tubule formation at 10 nM measured after 6 hrs by matrigel based phase contrast microscopic analysis relative to control; type: functional
Procedure, shortened: (§5)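 EPCs grown 24 h in EGM-2, trypsinized, resuspended in serum/growth-factor-free EGM-2 with VEGF-A 20 ng/mL plus compound (0.01, 0.1, 1.0 μM) and seeded on growth-factor-reduced Matrigel at 7×10^4 cells/well. Incubated 6 h at 37 °C, photographed by phase contrast. Loops counted in four random fields per well, given as % reduction vs untreated cells. Triplicate.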

Integrin alpha-V/beta-3 [18] = biological target: T1, Integrin alpha-V/beta-3; details: 1 to 10000 nM
Mus musculus = experiment: In vivo antiangiogenic activity in EHS derived matrigel plug implanted FVB mouse assessed as inhibition of VEGF-A-induced angiogenesis at 10 mg/kg, by microscopic method
EPC [19] = experiment: Antiangiogenic activity in human EPC assessed as inhibition of VEGF-A induced tubule formation at 0.1 to 1 uM measured after 6 hrs by matrigel based phase contrast microscopic analysis; type: functional, cell-based; procedure, shortened: as §5
[20] = biological target: Platelet-derived growth factor receptor beta (Homo sapiens, UniProt P09619); experiment: Inhibition of recombinant human PDGFRbeta expressed in insect cells using Ulight-Poly GAT[EAY(1:1:1)]n as substrate measured after 30 mins by LANCE method
[21] = biological target: T3, Vascular endothelial growth factor receptor 2; experiment: Inhibition of recombinant human VEGFR2 expressed in Sf9 cells using Ulight-CAGAGAIETDKEYYTVKD as substrate measured after 60 mins by LANCE method
Integrin alpha-V/beta-3 [22] = biological target: T1, Integrin alpha-V/beta-3; experiment: Displacement of biotinylated vitronectin from human integrin alphaVbeta3 measured after 3 hrs by solid-phase receptor binding assay; type: protein-complex assay
Procedure, shortened: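 Recombinant human αvβ3 or α5β1 coated at 0.5 μg/mL overnight at 4 °C in Tris-HCl pH 7.4 buffer with Mn2+, Ca2+, Mg2+, then blocked with 1% BSA. Triplicate wells, nonlinear regression, run in duplicate.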

Integrin alpha-V/beta-5 = Integrin alpha-V/beta-5 (Homo sapiens, UniProt P06756+P18084); experiment: Displacement of biotinylated vitronectin from human integrin alphaVbeta5 measured after 3 hrs by solid-phase receptor binding assay; type: protein-complex assay
Integrin alpha-5/beta-1 [23] = biological target: T2, Integrin alpha-5/beta-1; experiment: Inhibition of alpha5beta1 (unknown origin); type: protein-complex assay

T2 sequence (P05556 21-798 limits assumed): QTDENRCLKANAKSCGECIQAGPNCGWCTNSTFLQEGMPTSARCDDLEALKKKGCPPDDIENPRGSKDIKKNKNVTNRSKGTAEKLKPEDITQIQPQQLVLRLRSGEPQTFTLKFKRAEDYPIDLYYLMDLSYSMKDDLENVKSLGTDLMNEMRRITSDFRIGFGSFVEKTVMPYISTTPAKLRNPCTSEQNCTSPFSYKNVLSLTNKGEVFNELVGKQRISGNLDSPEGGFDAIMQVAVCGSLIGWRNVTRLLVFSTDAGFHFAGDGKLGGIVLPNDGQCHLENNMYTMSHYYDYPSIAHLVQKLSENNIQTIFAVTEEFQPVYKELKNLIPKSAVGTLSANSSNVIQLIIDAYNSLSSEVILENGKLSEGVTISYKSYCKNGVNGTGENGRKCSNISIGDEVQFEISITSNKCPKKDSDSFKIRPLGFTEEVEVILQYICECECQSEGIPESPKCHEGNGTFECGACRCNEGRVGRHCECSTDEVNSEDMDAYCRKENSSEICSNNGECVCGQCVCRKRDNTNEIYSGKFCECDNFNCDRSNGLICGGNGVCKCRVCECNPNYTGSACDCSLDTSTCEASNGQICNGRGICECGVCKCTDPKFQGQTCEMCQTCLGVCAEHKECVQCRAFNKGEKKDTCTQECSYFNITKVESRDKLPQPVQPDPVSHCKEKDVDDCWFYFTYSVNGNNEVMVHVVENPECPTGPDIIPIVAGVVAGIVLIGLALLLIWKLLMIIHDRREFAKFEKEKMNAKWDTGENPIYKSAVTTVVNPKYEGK
T2 sequence (P08648 42-894 limits assumed): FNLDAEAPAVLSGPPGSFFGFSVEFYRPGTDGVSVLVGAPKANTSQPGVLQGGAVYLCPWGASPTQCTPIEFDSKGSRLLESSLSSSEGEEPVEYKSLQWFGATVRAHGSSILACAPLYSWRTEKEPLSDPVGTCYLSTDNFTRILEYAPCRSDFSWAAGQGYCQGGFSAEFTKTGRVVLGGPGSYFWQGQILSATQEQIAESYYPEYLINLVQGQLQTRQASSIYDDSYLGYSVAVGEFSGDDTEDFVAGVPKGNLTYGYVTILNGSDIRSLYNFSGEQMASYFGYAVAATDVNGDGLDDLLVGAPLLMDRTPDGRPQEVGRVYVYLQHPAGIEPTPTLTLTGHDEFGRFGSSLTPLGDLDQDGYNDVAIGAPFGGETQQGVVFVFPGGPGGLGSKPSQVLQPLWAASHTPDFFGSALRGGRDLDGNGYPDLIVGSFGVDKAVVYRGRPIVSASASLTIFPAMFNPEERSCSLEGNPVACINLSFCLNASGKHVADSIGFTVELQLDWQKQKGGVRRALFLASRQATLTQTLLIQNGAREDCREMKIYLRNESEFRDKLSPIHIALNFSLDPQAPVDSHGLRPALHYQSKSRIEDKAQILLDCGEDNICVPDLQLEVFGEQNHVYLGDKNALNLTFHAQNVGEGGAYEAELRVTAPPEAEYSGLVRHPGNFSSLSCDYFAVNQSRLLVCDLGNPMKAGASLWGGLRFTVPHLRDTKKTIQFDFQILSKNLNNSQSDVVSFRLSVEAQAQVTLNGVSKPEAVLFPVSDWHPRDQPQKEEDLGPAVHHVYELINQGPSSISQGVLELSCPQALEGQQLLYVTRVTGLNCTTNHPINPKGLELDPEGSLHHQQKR
T2 sequence (P08648 895-1049 limits assumed): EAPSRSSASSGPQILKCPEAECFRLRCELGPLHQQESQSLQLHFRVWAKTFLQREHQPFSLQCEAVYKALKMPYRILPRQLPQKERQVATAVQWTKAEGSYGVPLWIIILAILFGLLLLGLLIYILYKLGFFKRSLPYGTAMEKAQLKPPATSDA
T3 sequence (P35968 whole entry): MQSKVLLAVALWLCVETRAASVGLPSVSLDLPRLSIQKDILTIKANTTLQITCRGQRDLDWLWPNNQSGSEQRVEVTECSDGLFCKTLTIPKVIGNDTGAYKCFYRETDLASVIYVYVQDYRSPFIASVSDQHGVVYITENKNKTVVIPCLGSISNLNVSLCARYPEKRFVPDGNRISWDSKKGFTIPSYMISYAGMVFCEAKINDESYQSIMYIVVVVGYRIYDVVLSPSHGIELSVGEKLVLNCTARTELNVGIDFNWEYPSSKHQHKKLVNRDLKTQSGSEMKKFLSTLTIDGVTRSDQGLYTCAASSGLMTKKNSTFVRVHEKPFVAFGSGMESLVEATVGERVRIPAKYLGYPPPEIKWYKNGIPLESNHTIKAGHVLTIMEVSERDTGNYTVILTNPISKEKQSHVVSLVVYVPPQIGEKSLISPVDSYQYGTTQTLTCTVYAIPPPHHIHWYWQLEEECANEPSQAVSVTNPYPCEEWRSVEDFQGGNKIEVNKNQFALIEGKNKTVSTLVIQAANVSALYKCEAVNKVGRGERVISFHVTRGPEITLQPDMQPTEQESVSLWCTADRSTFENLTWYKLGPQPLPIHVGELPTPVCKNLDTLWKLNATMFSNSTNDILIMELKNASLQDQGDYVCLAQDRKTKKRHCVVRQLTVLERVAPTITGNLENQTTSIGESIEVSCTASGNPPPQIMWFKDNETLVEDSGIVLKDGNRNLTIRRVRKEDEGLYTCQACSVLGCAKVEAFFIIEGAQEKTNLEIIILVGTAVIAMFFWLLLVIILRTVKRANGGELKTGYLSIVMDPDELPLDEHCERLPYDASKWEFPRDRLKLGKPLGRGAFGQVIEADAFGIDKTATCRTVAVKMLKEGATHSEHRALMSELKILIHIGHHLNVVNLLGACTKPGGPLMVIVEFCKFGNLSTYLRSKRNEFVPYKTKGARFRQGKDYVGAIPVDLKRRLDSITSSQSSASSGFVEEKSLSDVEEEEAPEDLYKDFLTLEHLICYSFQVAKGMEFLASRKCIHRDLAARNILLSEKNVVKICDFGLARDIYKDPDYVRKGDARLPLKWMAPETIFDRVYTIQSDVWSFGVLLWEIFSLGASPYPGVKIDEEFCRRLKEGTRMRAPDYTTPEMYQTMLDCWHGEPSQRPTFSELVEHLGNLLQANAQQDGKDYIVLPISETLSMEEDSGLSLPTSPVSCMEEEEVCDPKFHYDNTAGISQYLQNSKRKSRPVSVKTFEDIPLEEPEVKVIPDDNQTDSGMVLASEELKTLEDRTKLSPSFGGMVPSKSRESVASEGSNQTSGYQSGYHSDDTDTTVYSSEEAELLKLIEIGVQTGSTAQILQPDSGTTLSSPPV
Chain of Platelet-derived growth factor receptor beta (P09619 whole entry): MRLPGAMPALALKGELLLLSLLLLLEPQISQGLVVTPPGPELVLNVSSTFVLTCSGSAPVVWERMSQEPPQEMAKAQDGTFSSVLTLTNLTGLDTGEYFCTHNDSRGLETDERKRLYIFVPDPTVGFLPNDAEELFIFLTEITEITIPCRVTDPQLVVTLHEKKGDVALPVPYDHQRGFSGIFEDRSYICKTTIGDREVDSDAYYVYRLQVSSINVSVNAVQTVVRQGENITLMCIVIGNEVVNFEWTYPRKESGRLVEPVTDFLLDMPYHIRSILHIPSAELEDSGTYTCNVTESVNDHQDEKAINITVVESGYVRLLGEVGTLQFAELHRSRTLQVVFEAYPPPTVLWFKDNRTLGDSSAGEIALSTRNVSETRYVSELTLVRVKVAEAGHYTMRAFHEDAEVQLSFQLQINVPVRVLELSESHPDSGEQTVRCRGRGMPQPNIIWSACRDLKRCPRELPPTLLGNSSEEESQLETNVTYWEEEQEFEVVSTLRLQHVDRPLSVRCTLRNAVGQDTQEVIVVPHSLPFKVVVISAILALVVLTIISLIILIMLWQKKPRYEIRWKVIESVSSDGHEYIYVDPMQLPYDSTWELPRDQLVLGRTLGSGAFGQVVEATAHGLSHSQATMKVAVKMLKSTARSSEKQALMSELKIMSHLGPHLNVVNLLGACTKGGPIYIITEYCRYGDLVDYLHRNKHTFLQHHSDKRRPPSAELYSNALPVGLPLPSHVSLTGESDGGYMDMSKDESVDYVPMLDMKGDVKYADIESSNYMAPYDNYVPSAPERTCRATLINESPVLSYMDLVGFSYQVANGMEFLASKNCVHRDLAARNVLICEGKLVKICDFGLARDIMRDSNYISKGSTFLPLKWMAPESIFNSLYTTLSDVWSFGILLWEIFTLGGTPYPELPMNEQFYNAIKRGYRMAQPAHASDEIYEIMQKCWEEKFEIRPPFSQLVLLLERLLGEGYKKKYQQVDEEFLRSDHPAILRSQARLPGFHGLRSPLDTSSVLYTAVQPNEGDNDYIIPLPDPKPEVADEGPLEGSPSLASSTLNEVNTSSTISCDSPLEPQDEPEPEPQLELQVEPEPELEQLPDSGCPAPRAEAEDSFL

Structure (SMILES)	remaining at 8 h, 1 µM [2] [%]	remaining at 8 h, 1 µM [3] [%]	logD at 4 h [4]	Drug uptake (Integrin alpha-V/beta-3 [5]) [nmol/mg]	Drug uptake (Integrin alpha-V/beta-3 [6]) [pmol/min]	log(activity) (Integrin alpha-V/beta-3 [7])	Drug uptake (Integrin alpha-V/beta-3 [8]) [nmol/mg]	Drug uptake [9]	IC50 (Integrin alpha-V/beta-3 [10]) [µM]	IC50 (Integrin alpha-5/beta-1 [11]) [µM]	IC50 (Integrin alpha-V/beta-3 [12]) [µM]	inhibition [16]	inhibition (Integrin alpha-V/beta-3 [12])	inhibition at 1 µM [1] [%]	inhibition (EPC [13])	inhibition (EPC [14])	Activity [15]	inhibition at 0.01 µM [17] [%]	inhibition (Mus musculus)	inhibition (EPC [19])	further results
CCN(CC)CCNC(=O)c1c(C)[nH]c(/C=C2\C(=O)Nc3ccc(F)cc32)c1C [SUNITINIB]	97.3	102	2.51	5.72			2.9							33	Active	Active	Non-Toxic	30	Active		inhibition (Integrin alpha-V/beta-3 [18]): inactive
CCN(CCNC(=O)c1c(C)[nH]c(/C=C2\C(=O)Nc3ccc(F)cc32)c1C)CCOCCOCCNC(=O)c1cc(OCc2cn(CCCCN3C[C@@H]4C[C@H]3C(=O)N[C@@H](CCCNC(=N)N)C(=O)NCC(=O)N[C@@H](CC(=O)O)C(=O)N4)nn2)cc(OCc2cn(CCCCN3C[C@@H]4C[C@H]3C(=O)N[C@@H](CCCNC(=N)N)C(=O)NCC(=O)N[C@@H](CC(=O)O)C(=O)N4)nn2)c1	109	98.6	-3.02	0.94	15.7	1.19	0.54	Not Active	0.0038	0.0958	0.5	Active	Dose-dependent effect	41	Active	Active	Non-Toxic	43	Active	Active	IC50 [20]: 0.009 µM; IC50 [21]: 0.42 µM
N=C(N)NCCC[C@@H]1NC(=O)[C@@H]2C[C@@H](CN2CCN)NC(=O)[C@H](CC(=O)O)NC(=O)CNC1=O																					IC50 (Integrin alpha-V/beta-3 [22]): 0.0061 µM; IC50 (Integrin alpha-V/beta-5): 0.315 µM; IC50 (Integrin alpha-5/beta-1 [23]): 0.152 µM

Further lines, with some results ahead:

remaining at 8 h, 1 µM [2] [%]	remaining at 8 h, 1 µM [3] [%]	logD at 4 h [4]	Drug uptake (Integrin alpha-V/beta-3 [5]) [nmol/mg]	Drug uptake (Integrin alpha-V/beta-3 [6]) [pmol/min]	log(activity) (Integrin alpha-V/beta-3 [7])	Drug uptake (Integrin alpha-V/beta-3 [8]) [nmol/mg]	Drug uptake [9]	IC50 (Integrin alpha-V/beta-3 [10]) [µM]	IC50 (Integrin alpha-5/beta-1 [11]) [µM]	IC50 (Integrin alpha-V/beta-3 [12]) [µM]	inhibition [16]	inhibition (Integrin alpha-V/beta-3 [12])	Structure (SMILES)	inhibition at 1 µM [1] [%]	inhibition (EPC [13])	inhibition (EPC [14])	Activity [15]	inhibition at 0.01 µM [17] [%]	inhibition (Mus musculus)	inhibition (EPC [19])	further results
104	107	-2.56	0.48	8	0.9	0.43	Not Active	0.0051	0.101	10	Active		CCN(CCNC(=O)c1c(C)[nH]c(/C=C2\C(=O)Nc3ccc(F)cc32)c1C)CCOCCOCCOCc1cn(CCCCN2C[C@@H]3C[C@H]2C(=O)N[C@@H](CCCNC(=N)N)C(=O)NCC(=O)N[C@@H](CC(=O)O)C(=O)N3)nn1	24	Active	inactive	Non-Toxic				
88.2	99	-2.03	0.26	4.3	0.64	0.22		0.00124	0.0307	0.5	Active	Dose-dependent effect	Cc1[nH]c(/C=C2\C(=O)Nc3ccc(F)cc32)c(C)c1C(=O)NCCNC(=O)CCc1cn(CCCCN2C[C@@H]3C[C@H]2C(=O)N[C@@H](CCCNC(=N)N)C(=O)NCC(=O)N[C@@H](CC(=O)O)C(=O)N3)nn1	46	Active	inactive	Non-Toxic	52		Active	
